From PubChem BioAssay
NS3 helicase inh = blocks Hepatitis C virus NS3 helicase unwinding; inhibition, % at 10.9 µM; 290,000 compounds, 0.56% hits; NS3 helicase DNA unwinding, Cy5 molecular beacon fluorescence; AID 1800;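 active = inhibition above the mean of all tested compounds plus 3 SD, set per campaign, cut at about 35% in these data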
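test system = hepatitis C virus NS3 helicase domain fragment enzyme | reagent = annealed dual-labelled DNA beacon duplex, ATP-started | times = 1 h at 25 °C | detection = Cy5 fluorescence, 0 and 60 min reads | read-out basis = percent inhibition from t60/t0 fluorescence ratio | control set = DMSO and thioflavine S | replication = one well per compound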
ZTA counter = blocks Epstein-Barr virus ZTA, an EBNA-1 counter-screen; P03206; ZTA-DNA binding, fluorescence polarization; inhibition, % at 11 µM; 320,000 compounds, 0.15% hits; AID 2234; in the data active = inhibition above about 33%
Target sequence (P03206 whole entry, looked up): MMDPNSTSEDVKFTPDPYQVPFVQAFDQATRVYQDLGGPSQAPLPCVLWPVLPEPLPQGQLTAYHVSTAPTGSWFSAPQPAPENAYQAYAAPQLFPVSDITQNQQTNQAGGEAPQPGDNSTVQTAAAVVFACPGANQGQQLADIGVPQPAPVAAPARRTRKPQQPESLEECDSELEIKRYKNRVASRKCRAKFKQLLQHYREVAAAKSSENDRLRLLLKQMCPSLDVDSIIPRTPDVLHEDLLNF
NR3A LBD binder = modulates the human NR3A ligand-binding domain | NR3A LBD differential scanning fluorimetry, Tm shift; 0% = protein alone, 100% = glycine-bound protein | Tm shift relative to glycine control, % at 25 µM | 340,000 compounds, 2.5% hits | AID 1259313;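 active = melting temperature shift of at least 10% of the positive control shift, at one fixed dose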
EBNA-1 inh = blocks EBNA-1 binding to DNA; EBNA-1 DNA binding, fluorescence polarization; 300,000 compounds, 0.34% hits; inhibition, % at 14.8 µM; in the data active = inhibition above about 28%
DNA FID counter = fluorescent intercalator displacement, NS3 helicase counter-screen | 290,000 compounds, 0.17% hits | DNA fluorescent intercalator displacement, fluorescence | inhibition, % at 7.9 µM; in the data active = inhibition above about 37%;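 note: higher means more ethidium bromide displaced from hairpin DNA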
FGF22 binding = shifts melting point of recombinant human FGF22; recombinant FGF22 thermal shift, SYPRO orange fluorescence; percent of sucrose octasulfate shift, DMSO zero; activity (Tm shift, normalised), % at 9.99 µM; 340,000 compounds, 1.5% hits; Q9HCT0;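 active = mean Tm shift, scaled 0 neutral to 100 positive control, at about 1.3% or above, every replicate too, limit read from the data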
Target sequence (Q9HCT0 whole entry, looked up): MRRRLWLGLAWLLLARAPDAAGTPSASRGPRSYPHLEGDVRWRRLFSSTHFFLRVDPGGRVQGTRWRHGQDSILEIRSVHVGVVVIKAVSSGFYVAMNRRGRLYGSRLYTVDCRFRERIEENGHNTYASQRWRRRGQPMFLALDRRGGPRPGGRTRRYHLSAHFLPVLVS
Numbers stand for hits; – = inactive; · = no result shown. Compounds with a hit are over-represented: about 3.6% of the library has one in this group of screens.

SMILES	NS3 helicase inh	ZTA counter	NR3A LBD binder	EBNA-1 inh	DNA FID counter	FGF22 binding
COc1ccc(OC)c(C(=O)c2ccc(C(=O)c3cc(OC)ccc3OC)cc2)c1	–	–	20	–	–	–
O=C(c1ccc(Sc2ccccc2)c([N+](=O)[O-])c1)N1CCOCC1	–	–	16	–	–	–
Oc1ccc(-c2cccc(-c3ccc(O)cc3)n2)cc1	–	–	14	–	–	·
COc1ccc(-c2ccc3c(c2)O[C@@H](CN(C)Cc2cccnc2)[C@@H](C)CN([C@H](C)CO)S3(=O)=O)cc1	·	·	·	·	·	–
O=C(O)c1c2cc(Br)ccc2nc2[nH]c(=O)[nH]c(=O)c12	·	·	–	·	·	43
CCOC(=O)c1cccc(N2C(=O)C3C(C2=O)C2C=CC3C23CC3)c1 (stereo not given)	–	–	–	–	–	·
CCOC(=O)N=S(=O)(Oc1ccc([N+](=O)[O-])cc1)c1ccc(Cl)cc1 (stereo not given)	–	–	–	–	–	·
COCc1cc(C)nc(OCC(=O)N/N=C/c2ccccc2O)c1C#N	–	–	–	–	–	44.0
C[C@@]12CCC=C[C@H]1[C@H](c1ccccc1Br)N(Cc1ccccc1)C2=O	·	·	–	·	·	–
Cc1ccc(-c2cn3cccnc3n2)cc1	–	–	–	–	–	–
O=C(/C=C/c1ccccc1)NC(NC(=S)Nc1cccc(O)c1)C(Cl)(Cl)Cl (stereo not given)	–	–	21	–	–	·
Cc1cc(-c2ccccc2)nc(N/N=C/c2ccc(O)cc2)n1	·	·	–	·	·	–
COc1ccc(NC(=O)NNC(=O)COc2ccc3cc(Br)ccc3c2)cc1OC	–	–	–	–	–	–
CCCN1[C@H](C(=O)OC)[C@@H](CO)[C@@H]2Cn3c(ccc(C4=CCCCC4)c3=O)[C@@H]21	·	·	·	·	·	–
C[C@]12C=CC(=O)N1CCc1c2[nH]c2ccccc12	·	·	·	·	·	–
CC(OC(=O)CN(C)S(=O)(=O)c1ccc(Cl)cc1)C(=O)Nc1ccc(N2CCOCC2)cc1 (stereo not given)	–	·	–	·	–	·
COc1cccc(OC)c1C(=O)Nc1cccc(S(=O)(=O)Nc2ccccc2Cl)c1	·	·	–	·	·	–
C[C@H]1CN([C@@H](C)CO)C(=O)c2cccc(NC(=O)Nc3ccc(C(F)(F)F)cc3)c2O[C@@H]1CN(C)C(=O)Nc1ccc2c(c1)OCO2	·	·	·	·	·	–
CC(=O)Nc1cccc(NC(=O)c2ccc([N+](=O)[O-])cc2Cl)c1	–	–	–	–	–	–
CCOC(=O)/C(=N\Nc1cccc(Cl)c1)Sc1nnc(-c2ccc(OC)cc2)n1C	–	–	13	–	–	·
Cc1ccc(NC(=O)CN(C)S(=O)(=O)c2cccc3cccnc23)cc1F	–	–	14	–	–	–
CCOC(=O)c1ccc(NC(=O)c2ccc(NS(C)(=O)=O)cc2)cc1	–	–	16	–	–	·
O=C(Cc1c(C(=O)O)[nH]c2ccc(Cl)cc12)Nc1ccc2c(c1)OCCO2	–	–	12	–	–	·
COc1cccc(C(=O)Nc2ccc(NC(=O)c3cc4ccccc4o3)c(OC)c2)c1	–	–	23	–	–	–
NN=C1c2ccccc2C(=O)C1C(=O)C(c1ccccc1)c1ccccc1 (stereo not given)	·	·	12	·	·	–
SMILES	NS3 helicase inh	ZTA counter	NR3A LBD binder	EBNA-1 inh	DNA FID counter	FGF22 binding
COc1ccccc1Cn1c(/C=C/c2ccccc2)nc2ccccc21	–	–	11.2	–	–	·
COc1ccc2c3c(n(C)c2c1)[C@@H](CO)N(Cc1cccnc1)CC31CCN(C(=O)c2cccnc2)CC1	·	·	·	·	·	–
CCN(CC)S(=O)(=O)c1ccc2[nH]c(=O)cc(C(=O)NCC3CCCO3)c2c1 (stereo not given)	·	–	17	–	·	–
C[C@@H]1CCCCO[C@H](CN(C)S(C)(=O)=O)[C@@H](C)CN([C@H](C)CO)C(=O)c2cc(NS(C)(=O)=O)ccc2O1	·	·	·	·	·	–
O=C(N[C@H]1CC[C@@H](CCNS(=O)(=O)c2cccc(Cl)c2)O[C@H]1CO)c1ccncc1	·	·	·	·	·	–
CN1c2ccc(-c3ccc(C#N)cc3)cc2[C@H]2[C@H](CCN2C(=O)C2CCCCC2)[C@@H]1CO	·	·	·	·	·	–
CCN(CC)S(=O)(=O)c1ccc2[nH]c(=O)cc(C(=O)Nc3ccc(C)cc3)c2c1	–	–	–	–	–	–
CC(=O)Nc1ccc(NC(=O)c2ccco2)cc1	–	–	–	–	–	·
O=C(CSc1nc(O)cc(=O)n1-c1ccccc1)NC1CCCCC1	–	–	–	–	–	·
O=C1NC(=Nc2ccc(O)cc2)S/C1=C/c1ccco1	–	–	13	–	–	–
CC(C)COC(=O)N(C)C[C@H]1OCc2ccccc2-c2c(n(C)c3ccccc23)C(=O)N([C@@H](C)CO)C[C@@H]1C	·	·	·	·	·	–
CCNC(=O)C[C@@H]1CC[C@@H](NS(=O)(=O)c2ccc(F)cc2)[C@H](CO)O1	·	·	·	·	·	–
COC(=O)c1ccc(-c2ccco2)n1Cc1cccc(C)c1	–	–	–	–	–	·
C[C@H](CO)N1C[C@H](C)[C@H](CN(C)Cc2ccc(C(F)(F)F)cc2)Oc2ccc(NS(=O)(=O)c3cccs3)cc2CC1=O	·	·	·	·	·	–
CCOc1ccccc1N1C(=O)CC(Sc2n[nH]c(-c3ccccc3)n2)C1=O (stereo not given)	–	–	–	–	–	44.3
COc1cc(/C=C2\SC(=S)N(NS(=O)(=O)c3ccccc3)C2=O)cc(OC)c1OC	–	–	–	–	–	·
O=C1C2C3C=CC(CC3)C2C(=O)N1c1ccc(Cl)cc1 (stereo not given)	–	–	–	–	–	–
CNc1oc(-c2ccc(OCc3ccccc3)cc2)nc1C#N	–	–	33	–	–	·
CC(C)CCN1C(=O)c2cccc3c(N)ccc(c23)C1=O	·	–	14	–	·	–
CO[C@H]1CN(C)C(=O)c2cc(NC(C)=O)ccc2OC[C@@H](C)N(CCc2ccccc2)C[C@@H]1C	·	·	·	·	·	–
CS(=O)(=O)N1CCc2cc(C(=O)Nc3ccc(Cl)cc3)ccc21	–	–	–	–	–	·
O=C(NCC(c1cccnc1)N1CCN(c2ccccc2F)CC1)OCc1ccccc1 (stereo not given)	–	–	12	–	–	·
COc1ccc(CCNC(=O)c2cc(C(=O)c3cc(Cl)ccc3O)cn(CCc3ccc(OC)cc3)c2=O)cc1	–	–	–	–	–	·
Cc1ccc(-n2nnnc2SCC(=O)c2cc(C)n(CC3CCCO3)c2C)cc1 (stereo not given)	·	–	–	101	·	·
